Results: paper PMC11068032 (Journal of medicinal chemistry, 2023)

Key:
[1] = tested on: AR protein level in T98G cells; assay: AR downregulation in T98G cells by Western blotting; format: cell-based, human; conditions: for AR downregulation activity at 50 nM / AR downregulation activity at 100 nM: 12 h; for AR protein level: 25, 50, and 100 nM
Outline: (§1)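 Cells in 6-well plates treated with test compound or DMSO (T98G screens at 100 or 50 nM for 12 h). Lysed in RIPA with protease inhibitors (10 min on ice), spun at 10,000g for 10 min, protein by BCA. 50 µg resolved on 10% SDS-PAGE, transferred to PVDF, blocked 2 h in 5% milk/TBS-T. Anti-AR or anti-AR-V7 primary overnight at 4 °C, secondary 60 min at RT, chemiluminescence. Band gray values quantified.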

[2] = tested on: AR protein level in U87 cells; assay: AR downregulation in U87 cells by Western blotting; format: cell-based, human; conditions: 25, 50, and 100 nM
Outline: as §1

AR-V7 in T98G cells = assay: Mutated AR; format: cell-based, human; conditions: Western blotting
Outline: as §1

[3] = molecular target: T1, α-crystallin (chaperone function domain of HSP27) (Bos taurus, UniProt P02470+P02510); assay: HSP27 chaperone activity assay; format: biochemical; conditions: for inhibition of in vitro chaperone function of HSP27: 10 μM (Figure 3), α-crystallin present; for interference with DTT-induced insulin aggregation: without chaperone protein, 10 μM or below
T1 sequence (P02470 1-173): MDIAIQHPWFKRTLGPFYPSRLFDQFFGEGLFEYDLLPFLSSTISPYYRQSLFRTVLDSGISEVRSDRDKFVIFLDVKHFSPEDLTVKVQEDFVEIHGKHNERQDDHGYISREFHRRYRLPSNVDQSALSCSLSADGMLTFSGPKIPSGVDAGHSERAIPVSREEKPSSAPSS
T1 sequence (P02510 1-175): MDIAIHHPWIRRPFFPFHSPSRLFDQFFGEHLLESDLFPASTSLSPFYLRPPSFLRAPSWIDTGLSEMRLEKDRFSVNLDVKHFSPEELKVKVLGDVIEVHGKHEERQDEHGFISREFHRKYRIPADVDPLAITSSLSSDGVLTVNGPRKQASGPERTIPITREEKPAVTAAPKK
Outline: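 Chaperone assay: insulin (from 1 mg/mL stock) with α-crystallin, the HSP27 chaperone domain (from 5 mg/mL stock), and test compound in PBS. Preincubated 5 min at 37 °C, then aggregation started with DTT (from 1 M stock). A400 read every 3 min for up to 2 h. Controls were insulin with or without α-crystallin in 0.1% DMSO. Three independent experiments, each in triplicate; mean curves.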

AR in U87 cells = assay: AR immunofluorescence assay in U87 cells; format: cell-based, human; conditions: 50 nM, 12 h, compared to the control
Outline: (§2)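 Cells were grown on coverslips for 24 h, then given test compound at 50 nM for 12 h. Fixed in 4% paraformaldehyde (10 min), permeabilized with 0.1% Triton X-100 (10 min) and blocked in 1% BSA (30 min). Anti-AR primary 1 h, fluorescent secondary 1 h, nuclei stained with DAPI 1 µg/mL for 10 min, then imaged by fluorescence microscopy.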

AR in T98G cells = assay: AR immunofluorescence assay in T98G cells; format: cell-based, human; conditions: 50 nM, 12 h, compared to the control
Outline: as §2

U87 xenograft tumor = U87 xenograft tumor model in nude mice; format: in vivo; conditions: for nude mice body weight / tumor size / tumor weight: 20 mg/kg IP every other day; for nude mice body weight / tumor size: 2 weeks; for tumor size / tumor weight / AR protein level in tumors: vs control; for tumor weight: end of experiment; for AR protein level in tumors: 20 mg/kg IP, Western blotting of tumor lysates
Outline: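 Nude mice (5–6 weeks) received U87 cells (5 × 10^6 in PBS) subcutaneously into both flanks; n = 4/group, 8 tumors/group. At about 50 mm3, mice got vehicle (DMSO) or test compound 20 mg/kg in PBS IP three times weekly for 14 days. Calipers three times weekly, V = 2/3 d1 × d2², body weight recorded. At end: CO2 euthanasia, tumors weighed, two tumors per mouse pooled and homogenized in RIPA for AR blotting.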

Maximum-tolerated dose = format: in vivo; conditions: 100 mg/kg per day IP for 10 days; for body weight growth rate / hematology, profile of the blood / tissue staining (H&E) of kidney, spleen, lung, liver, and heart: vs control group
Outline: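 Twelve C57BL/6 mice randomised into three groups (vehicle DMSO, or test compound in PBS), dosed IP daily and euthanised after 10 days. Body weight recorded daily. Nonfasted cardiac blood drawn immediately after euthanasia for automated haematology analysis. Heart, liver, spleen, lung and kidney rinsed in PBS, formalin-fixed, ethanol-dehydrated, xylene-cleared, paraffin-embedded and H&E-stained.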

[4] = cited from earlier work

## COc1ccc(OC)c(COc2cc(NC(=O)c3ccc4c(c3)OCO4)ccc2NS(C)(=O)=O)c1 [Compound 4, N-(3-((2,5-Dimethoxybenzyl)oxy)-4-(methylsulfonamido)phenyl)benzo[d][1,3]dioxole-5-carboxamide]
[1]
  AR downregulation activity at 50 nM: potent AR downregulation activity
  AR downregulation activity at 100 nM: significant AR downregulation activity
  AR protein level: significantly downregulate
[2]
  AR protein level: significantly downregulate
AR-V7 in T98G cells
  mutated AR (AR-V7) level: downregulate
[3]
  inhibition of in vitro chaperone function of HSP27: significantly inhibit
  interference with DTT-induced insulin aggregation: do not interfere
[3]; read-out: inhibition of the chaperone function
  inhibition at 10 µM: > 50%
AR in U87 cells
  fluorescence intensities of AR: decreased
AR in T98G cells
  fluorescence intensities of AR: decreased
U87 xenograft tumor
  nude mice body weight: not affected
  tumor size: significantly decreased
  tumor weight: significantly decrease
  AR protein level in tumors: significantly decreased
Maximum-tolerated dose
  condition observation (signs of toxicity such as dehydration, acute pain, or distress): do not show any sign of toxicity
  body weight growth rate: no growth rate difference
  hematology, profile of the blood: no change
  tissue staining (H&E) of kidney, spleen, lung, liver, and heart: no substantial histological abnormalities

## COc1ccc(OC)c(COc2cc(NC(=O)c3ccc4ccccc4c3)ccc2NS(C)(=O)=O)c1 [Compound 26, N-(3-((2,5-Dimethoxybenzyl)oxy)-4-(methylsulfonamido)phenyl)-2-naphthamide]
[1]
  AR downregulation activity at 50 nM: potent AR downregulation activity
  AR downregulation activity at 100 nM: significant AR downregulation activity
  AR protein level: significantly downregulate
[2]
  AR protein level: significantly downregulate
AR-V7 in T98G cells
  mutated AR (AR-V7) level: downregulate
[3]
  inhibition of in vitro chaperone function of HSP27: significantly inhibit
  interference with DTT-induced insulin aggregation: do not interfere
AR in U87 cells
  fluorescence intensities of AR: decreased
AR in T98G cells
  fluorescence intensities of AR: decreased
U87 xenograft tumor
  nude mice body weight: not affected
  tumor size: significantly decreased
  tumor weight: significantly decrease
  AR protein level in tumors: significantly decreased
Maximum-tolerated dose
  condition observation (signs of toxicity such as dehydration, acute pain, or distress): do not show any sign of toxicity
  body weight growth rate: no growth rate difference
  hematology, profile of the blood: no change
  tissue staining (H&E) of kidney, spleen, lung, liver, and heart: no substantial histological abnormalities

## COc1ccc(C(=O)Nc2ccc(NS(C)(=O)=O)c(OCc3cc(OC)ccc3OC)c2)cc1 [Compound I, N-(3-((2,5-dimethoxybenzyl)oxy)-4-(methylsulfonamido)phenyl)-4-methoxybenzamide]
[4]
  AUC in brain tissue as share of the AUC in plasma: about 2%
  half-life: about 1.5 h
